ChEMBL document CHEMBL3124901, “Inhibitory effect of a callophycin A derivative on iNOS expression via inhibition of Akt in lipopolysaccharide-stimulated RAW 264.7 cells” (2014)
Activity calls are given as the source filed them. The calls are words filed in the database; no cut-off is given here.

How the values were obtained:
RAW264.7 [1] = assay: Antiinflammatory activity in LPS-stimulated mouse RAW264.7 cells assessed as inhibition of iNOS protein expression at 50 uM preincubated for 15 mins followed by LPS challenge measured after 20 hrs by Western blot analysis; format: functional, cell-based
RAW264.7 [2] = assay: Inhibition of PI3K/AKT in mouse RAW264.7 cells assessed as inhibition of LPS-induced iNOS protein expression at 25 uM after 20 hrs by Western blot analysis; format: cell-based
How it was run: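 Pretreatment with 25 μM or LY294002 (25 μM), then LPS for 20 h; iNOS protein by Western blot.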

Row | Compound | inhibition (RAW264.7 [1]) | inhibition (RAW264.7 [2])
1 | O=C(O)[C@@H]1Cc2c([nH]c3ccccc23)CN1Cc1ccc(O)cc1 | inactive | 
2 | O=c1cc(N2CCOCC2)oc2c(-c3ccccc3)cccc12 |  | Active
3 | O=C(O)[C@H]1Cc2c([nH]c3ccccc23)CN1Cc1ccc(O)cc1 | inactive | 
